pIC50: −log10 of the molar value. The source made the active and inactive calls. The rule behind the calls is not given here.
Experiments:
Estrogen receptor = target: T1, Estrogen receptor (Homo sapiens, UniProt P03372); test: Displacement of Fluormone ES2 Green from full-length untagged human ERalpha expressed in insect cells after 2 hrs by fluorescence polarization assay
T1 sequence (P03372 whole entry): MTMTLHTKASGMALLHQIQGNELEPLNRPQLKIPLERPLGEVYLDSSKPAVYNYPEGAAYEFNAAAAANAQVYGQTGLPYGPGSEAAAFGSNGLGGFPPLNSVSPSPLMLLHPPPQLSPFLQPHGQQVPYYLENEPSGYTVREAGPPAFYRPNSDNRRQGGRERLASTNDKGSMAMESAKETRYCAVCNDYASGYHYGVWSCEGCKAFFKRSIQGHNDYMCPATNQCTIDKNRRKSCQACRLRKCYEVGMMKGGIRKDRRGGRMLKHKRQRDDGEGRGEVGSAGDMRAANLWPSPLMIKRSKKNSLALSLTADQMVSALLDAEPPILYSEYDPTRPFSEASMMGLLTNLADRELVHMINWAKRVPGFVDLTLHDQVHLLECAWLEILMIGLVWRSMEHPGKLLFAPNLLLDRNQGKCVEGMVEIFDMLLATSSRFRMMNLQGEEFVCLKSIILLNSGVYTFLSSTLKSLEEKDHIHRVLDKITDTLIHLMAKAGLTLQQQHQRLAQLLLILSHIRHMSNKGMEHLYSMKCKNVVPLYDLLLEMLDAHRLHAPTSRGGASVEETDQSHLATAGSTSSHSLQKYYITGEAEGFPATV

[1] = target: T2, Estrogen receptor (Homo sapiens) (UniProt P03372); test: Downregulation of ERalpha expression in human MCF7 cells at 3 uM after 6 hrs by Western blot method relative to beta-actin; assay type: cell-based
T2 sequence (whole entry): T1 sequence (P03372 whole entry)
Procedure, shortened: (§1)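 MCF-7 cells kept in DMEM with 10% FBS, kanamycin and 10 μg/mL insulin, then exposed to compounds for 6 h. Lysates made in SDS buffer (0.1 M Tris-HCl pH 8.0, 10% glycerol, 1% SDS), boiled, BCA-normalized and run on SDS-PAGE. Blots probed with anti-ERα, AR, AhR or VDR and β-actin or lamin B. Chemiluminescence quantified as target/loading-protein ratio; means ± S.E., n=3.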

[2] = target: T2, Estrogen receptor (Homo sapiens); test: Downregulation of ERalpha expression in human MCF7 cells at 10 uM after 6 hrs by Western blot method relative to beta-actin; assay type: cell-based; procedure, shortened: as §1
[3] = target: T2, Estrogen receptor (Homo sapiens); test: Downregulation of ERalpha expression in human MCF7 cells at 1 uM after 6 hrs by Western blot method relative to beta-actin; assay type: cell-based; procedure, shortened: as §1
[4] = target: T2, Estrogen receptor (Homo sapiens); test: Antagonist activity at GAL4-fused human ERalpha LBD expressed in HEK293 cells assessed as inhibition of 17beta-estradiol-induced transcriptional activation at 10 uM after 16 to 20 hrs by luciferase reporter gene assay relative to control; assay type: cell-based
Procedure, shortened: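 HEK293 cells grown in phenol red-free DMEM with 10% FBS at 37 °C, 5% CO2. Calcium phosphate co-transfection with GAL4-hERα LBD plasmid, MH100x4-tk-luciferase reporter and β-galactosidase normalization plasmid. Compounds added 8 h post-transfection with 0.3 nM 17β-estradiol; harvested 16–20 h later. Luciferase normalized to β-galactosidase; means of triplicate assays.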

[5] = target: T2, Estrogen receptor (Homo sapiens); test: Displacement of Fluormone ES2 Green from full-length untagged human ERalpha expressed in insect cells at 1 uM after 2 hrs by fluorescence polarization assay
Procedure, shortened: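 Competitive fluorescence polarization binding to ERα run with a commercial kit per manufacturer's instructions. Compounds taken from 10 mM DMSO stock. mP read at 470 nm excitation and 535 nm emission. Fraction bound correlated with mP and plotted against competitor concentration.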

| Compound | pIC50 (Estrogen receptor) | Activity [1] | Activity [2] | Activity [3] | inhibition [4] | inhibition [5] |
| --- | --- | --- | --- | --- | --- | --- |
| CCCCCCCCCCCCOc1ccc(C(CCC)(CCC)c2ccc(O)c(C)c2)cc1C | – | 111% | 96% | 128% | 61% | inactive |
| CCCC(CCC)(c1ccc(O)c(C)c1)c1ccc(OCCN(C)C)c(C)c1 | 6.50 | 115% | 100% | 109% | – | – |
| CCCCCCOc1ccc(C(CCC)(CCC)c2ccc(O)c(C)c2)cc1C | 6.77 | 95% | 86% | 89% | – | – |
| CCCCCCCCOc1ccc(C(CCC)(CCC)c2ccc(O)c(C)c2)cc1C | 6.40 | 105% | 105% | 105% | – | – |
| CCCCCCCCCCOc1ccc(C(CCC)(CCC)c2ccc(O)c(C)c2)cc1C | – | 120% | 106% | 118% | – | inactive |

Continued by rising pIC50 (Estrogen receptor), values first:

| pIC50 (Estrogen receptor) | Activity [1] | Activity [2] | Activity [3] | inhibition [4] | inhibition [5] | Compound |
| --- | --- | --- | --- | --- | --- | --- |
| 7.06 | 82% | 68% | 84% | – | – | CCCCOc1ccc(C(CCC)(CCC)c2ccc(O)c(C)c2)cc1C |
| 7.11 | 185% | 112% | 185% | – | – | CCCCCCNCCOc1ccc(C(CCC)(CCC)c2ccc(O)c(C)c2)cc1C |
| 7.11 | 154% | 150% | 145% | – | – | CCCC(CCC)(c1ccc(O)c(C)c1)c1ccc(OCCN)c(C)c1 |
| 7.40 | 96% | 87% | 95% | – | – | CCCC(CCC)(c1ccc(O)c(C)c1)c1ccc(OCC)c(C)c1 |
| 7.70 | 82% | 70% | 92% | – | – | CCCCCCCCCCCCCCCCNCCOc1ccc(C(CCC)(CCC)c2ccc(O)c(C)c2)cc1C |
| 8.14 | 79% | 70% | 80% | – | – | CCCC(CCC)(c1ccc(O)c(C)c1)c1ccc(O)c(C)c1 |
| 8.31 | 83% | 68% | 93% | – | – | CCCCCCCCCCCCNCCOc1ccc(C(CCC)(CCC)c2ccc(O)c(C)c2)cc1C |
| 8.62 | 112% | 69% | 111% | – | – | CCCCCCCCNCCOc1ccc(C(CCC)(CCC)c2ccc(O)c(C)c2)cc1C |

— ChEMBL document CHEMBL4138058, “Design and synthesis of novel selective estrogen receptor degradation inducers based on the diphenylheptane skeleton” (Medchemcomm, 2017)
